Columns and labels:
[1] = target: T1, Mitogen-activated protein kinase 14 (Homo sapiens, UniProt Q16539); test: Inhibition of p38alpha MAPK (unknown origin) assessed as target residence time using ATF2 as substrate preincubated for 1 hr followed by jump dilution in presence of substrate and measured every 3 mins for 4 hrs by TR-FRET assay
[2] = target: T1, Mitogen-activated protein kinase 14; test: Inhibition of recombinant human full-length N-terminal GST-tagged p38alpha MAPK expressed in baculovirus infected Sf9 insect cells using p38 peptide as substrate preincubated for 15 mins followed by substrate addition and measured after 60 mins by ADP-glo assay
[3] = target: T1, Mitogen-activated protein kinase 14; test: Inhibition of p38alpha MAPK in human whole blood assessed as reduction in LPS-induced TNFalpha production preincubated for 2.5 hrs followed by LPS stimulation by ELISA; assay type: tissue-based
[4] = target: T1, Mitogen-activated protein kinase 14; test: Inhibition of NanoBRET kinase tracer K4 binding to full-length human C-terminal NanoLuc-tagged p38alpha MAPK expressed in HEK293T cells incubated for 2 hrs by NanoBRET NanoGlo substrate based NanoBRET assay; assay type: cell-based, HEK-293T
Method in brief: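 Cellular reporter-displacement NanoBRET format, run in intact cells where the competing substrate ATP is present at cellular concentrations. The result is reported as an IC50.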

[5] = Drug metabolism in human liver microsomes assessed as oxidation at 100 uM measured after 180 mins in presence of NADPH generating system by LC-MS/MS analysis; assay type: ADME, Microsome; details: 3 h
[6] = Stability of the compound in human liver microsomes at 100 uM measured after 180 mins in presence of NADPH generating system by LC-MS/MS analysis; assay type: ADME, Microsome; details: 3 h

T1 sequence (Q16539 whole entry): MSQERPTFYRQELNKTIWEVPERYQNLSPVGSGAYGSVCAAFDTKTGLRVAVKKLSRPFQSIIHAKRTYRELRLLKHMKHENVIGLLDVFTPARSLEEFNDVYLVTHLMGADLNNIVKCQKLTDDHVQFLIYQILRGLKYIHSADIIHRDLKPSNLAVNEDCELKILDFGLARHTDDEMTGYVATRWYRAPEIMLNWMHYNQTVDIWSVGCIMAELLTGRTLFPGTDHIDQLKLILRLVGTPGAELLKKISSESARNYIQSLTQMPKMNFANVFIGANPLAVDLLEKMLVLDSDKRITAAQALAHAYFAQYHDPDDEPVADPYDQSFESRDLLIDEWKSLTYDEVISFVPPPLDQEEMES

Row | TIME [1] [h] | IC50 [2] [nM] | IC50 [3] [nM] | IC50 [4] [nM] | Drug metabolism [5] | Stability [6] | Structure (SMILES)
1 | 0.0244 | – | – | – | – | – | O=C1c2ccc(Nc3ccc(F)cc3F)cc2CCc2ccc(OC[C@H](O)CO)cc21
2 | 0.207 | 12 | 43 | – | – | – | O=C(NCCN1CCOCC1)c1ccc2c(c1)C(=O)c1ccc(Nc3ccc(F)c(NC(=O)c4cccs4)c3)cc1CC2
3 | 0.281 | 16 | 490 | 30.4 | – | – | O=C(NCCN1CCOCC1)c1ccc2c(c1)C(=O)c1ccc(Nc3ccc(F)c(/C=N/NC(=O)c4ccc[se]4)c3)cc1CC2
4 | 0.231 | 19.7 | 47 | 6.3 | Metabolite_Notdetected | Stable | O=C(NCCN1CCOCC1)c1ccc2c(c1)C(=O)c1ccc(Nc3ccc(F)c(/C=N/NC(=O)c4ccccc4)c3)cc1CC2
5 | 0.443 | 24.6 | 101 | 4.9 | Metabolite_Notdetected | – | O=C(NCCN1CCOCC1)c1ccc2c(c1)C(=O)c1ccc(Nc3ccc(F)c(NC(=O)c4ccc[se]4)c3)cc1CC2
6 | 0.372 | 29.7 | 276 | 15.5 | – | – | O=C(NCCN1CCOCC1)c1ccc2c(c1)C(=O)c1ccc(Nc3ccc(F)c(/C=N/NC(=O)c4cccs4)c3)cc1CC2
7 | 0.0511 | – | – | – | – | – | O=C(NCCN1CCOCC1)c1ccc2c(c1)C(=O)c1ccc(Nc3ccc(F)c(NC(=O)c4ccccc4)c3)cc1CC2
